Tests used:
Citrobacter freundii [1] = assay: (§1) Compound was tested for the half saturation constant derived from concentration dependence studies in Citrobacter freundii; format: organism-based
Summary of the method: (§2)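 Purified β-lactamases (C. freundii 1928, E. coli SNO3, TEM-3, SHV-2) reacted with inhibitor. K_S is the half-saturation constant for forming the acyl-enzyme complex, taken from the concentration dependence of that reaction. It was obtained together with the acylation rate k_on and the acyl-enzyme breakdown rate k_off, using previously published kinetic methods.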

Escherichia coli [2] = assay: (§3) Compound was tested for the half saturation constant derived from concentration dependence studies in Escherichia coli SHV-2.; format: organism-based; summary of the method: as §2
Escherichia coli [3] = assay: (§4) Compound was tested for the half saturation constant derived from concentration dependence studies in Escherichia coli SNO3.; format: organism-based; summary of the method: as §2
Escherichia coli [4] = assay: (§5) Compound was tested for the half saturation constant derived from concentration dependence studies in Escherichia coli TEM-3.; format: organism-based; summary of the method: as §2
Beta-lactamase L1 = Beta-lactamase L1 (Stenotrophomonas maltophilia, UniProt P52700); assay: Compound was tested for inhibition of Beta-lactamase from Xanthomonas maltophila 328
Sequence of Beta-lactamase L1 (P52700 whole entry): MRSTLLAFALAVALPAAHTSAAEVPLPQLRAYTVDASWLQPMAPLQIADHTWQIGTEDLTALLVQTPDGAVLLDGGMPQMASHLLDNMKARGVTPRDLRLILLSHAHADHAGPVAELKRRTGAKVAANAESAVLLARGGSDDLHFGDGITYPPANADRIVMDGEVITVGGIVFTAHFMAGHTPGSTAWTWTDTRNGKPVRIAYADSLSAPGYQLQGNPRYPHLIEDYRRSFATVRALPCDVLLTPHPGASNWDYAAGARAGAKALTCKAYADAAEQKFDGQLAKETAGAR

Bacillus licheniformis = assay: Compound was tested for inhibition of Bacillus licheniformis 749/C, class A of beta-Lactamases.; format: functional, organism-based
Citrobacter freundii [5] = assay: Compound was tested for inhibition of Citrobacter freundii 1928 in combination with Ceftriaxone; format: functional
Summary of the method: (§6)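 MICs determined by serial 2-fold dilution in Mueller-Hinton broth with an inoculum of approximately 10⁵ cfu/mL. The test compound was combined with ceftriaxone.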

Enterobacter cloacae [6] = assay: Compound was tested for inhibition of Ent. cloacae 908R in combination with Ceftriaxone; format: functional; summary of the method: as §6
Pseudomonas aeruginosa [7] = assay: Compound was tested for inhibition of Pseudomonas aeruginosa 18SH in combination with Ceftriaxone; format: functional; summary of the method: as §6
[8] = (§7) Compound was tested for inhibition of TEM-3, class A of beta-lactamases.; format: functional, Escherichia coli
[9] = (§8) Compound was tested for inhibition of pTEM-3 from Escherichia coli in combination with Ceftriaxone; format: functional; summary of the method: as §6
[10] = (§9) Compound was tested for inhibition of pTEM-4 from Escherichia coli in combination with Ceftriaxone; format: functional; summary of the method: as §6
[11] = (§10) Compound was tested for inhibition of TEM-1, class A of beta-lactamases.; format: functional, Escherichia coli
Beta-lactamase OXA-1 = Beta-lactamase OXA-1 (Escherichia coli, UniProt P13661); assay: Compound was tested for inhibition of Beta-lactamase from OXA-1
Sequence of Beta-lactamase OXA-1 (P13661 whole entry): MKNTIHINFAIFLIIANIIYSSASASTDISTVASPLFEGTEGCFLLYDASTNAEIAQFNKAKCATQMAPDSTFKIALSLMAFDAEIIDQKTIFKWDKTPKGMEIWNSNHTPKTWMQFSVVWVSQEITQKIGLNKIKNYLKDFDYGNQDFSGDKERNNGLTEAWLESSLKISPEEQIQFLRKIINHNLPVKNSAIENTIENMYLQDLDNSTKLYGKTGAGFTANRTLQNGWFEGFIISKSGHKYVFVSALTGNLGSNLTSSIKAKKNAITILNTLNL

Beta-lactamase pse-1 = Beta-lactamase pse-1 (Escherichia coli, UniProt Q2V0Y6); assay: Compound was tested for inhibition of Beta-lactamase from PSE-1
Sequence of Beta-lactamase pse-1 (Q2V0Y6 whole entry): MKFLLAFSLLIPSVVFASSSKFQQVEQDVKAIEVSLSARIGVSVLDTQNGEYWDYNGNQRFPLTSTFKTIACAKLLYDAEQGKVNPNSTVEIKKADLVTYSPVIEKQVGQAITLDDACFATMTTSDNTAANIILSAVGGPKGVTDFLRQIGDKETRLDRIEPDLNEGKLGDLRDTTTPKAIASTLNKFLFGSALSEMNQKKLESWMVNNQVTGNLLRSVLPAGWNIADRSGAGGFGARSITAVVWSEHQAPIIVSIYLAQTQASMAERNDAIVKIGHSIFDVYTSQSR

Beta-lactamase TEM [12] = target: T1, Beta-lactamase TEM (Escherichia coli, UniProt P62593); assay: Compound was tested for inhibition of Beta-lactamase from RTEM-1
T1 sequence (P62593 whole entry): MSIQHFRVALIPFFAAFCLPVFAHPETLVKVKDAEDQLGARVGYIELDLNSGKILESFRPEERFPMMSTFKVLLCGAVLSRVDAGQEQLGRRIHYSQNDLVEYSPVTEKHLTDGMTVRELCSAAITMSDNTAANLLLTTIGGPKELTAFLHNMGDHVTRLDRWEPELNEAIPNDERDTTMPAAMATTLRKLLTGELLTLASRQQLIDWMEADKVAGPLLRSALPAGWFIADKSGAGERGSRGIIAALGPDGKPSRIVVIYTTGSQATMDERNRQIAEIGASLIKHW

Beta-lactamase TEM [13] = target: T1, Beta-lactamase TEM; assay: Compound was tested for inhibition of Beta-lactamase from RTEM-2
Beta-lactamase SHV-1 = Beta-lactamase SHV-1 (Escherichia coli, UniProt P0AD63); assay: Compound was tested for inhibition of Beta-lactamase from SHV-2
Sequence of Beta-lactamase SHV-1 (P0AD63 22-286 limits assumed): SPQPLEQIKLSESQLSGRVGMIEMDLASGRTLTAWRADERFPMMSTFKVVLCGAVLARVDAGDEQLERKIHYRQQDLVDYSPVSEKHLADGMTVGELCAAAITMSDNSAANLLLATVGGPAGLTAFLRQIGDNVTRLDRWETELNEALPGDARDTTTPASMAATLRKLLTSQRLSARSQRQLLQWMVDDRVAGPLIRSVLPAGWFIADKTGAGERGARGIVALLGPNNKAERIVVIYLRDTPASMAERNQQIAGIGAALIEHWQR

Beta-lactamase [14] = target: T2, Beta-lactamase (Bacillus licheniformis, UniProt P00808); assay: Compound was tested for inhibition of Beta-lactamase from Bacillus licheniformis 749/C
T2 sequence (P00808 whole entry): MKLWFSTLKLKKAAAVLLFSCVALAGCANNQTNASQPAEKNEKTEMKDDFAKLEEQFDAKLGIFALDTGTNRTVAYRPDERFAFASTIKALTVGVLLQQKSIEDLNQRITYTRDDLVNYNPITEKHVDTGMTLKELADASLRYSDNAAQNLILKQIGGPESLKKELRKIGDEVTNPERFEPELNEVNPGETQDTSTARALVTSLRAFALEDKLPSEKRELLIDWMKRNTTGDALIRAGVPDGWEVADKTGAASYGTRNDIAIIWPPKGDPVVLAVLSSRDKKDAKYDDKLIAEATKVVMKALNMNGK

[15] = target: Metallo-beta-lactamase type 2 (Bacteroides fragilis, UniProt P25910); assay: Compound was tested for inhibition of Beta-lactamase from Bacteroides fragilis BF 101
Sequence of Metallo-beta-lactamase type 2 (P25910 whole entry): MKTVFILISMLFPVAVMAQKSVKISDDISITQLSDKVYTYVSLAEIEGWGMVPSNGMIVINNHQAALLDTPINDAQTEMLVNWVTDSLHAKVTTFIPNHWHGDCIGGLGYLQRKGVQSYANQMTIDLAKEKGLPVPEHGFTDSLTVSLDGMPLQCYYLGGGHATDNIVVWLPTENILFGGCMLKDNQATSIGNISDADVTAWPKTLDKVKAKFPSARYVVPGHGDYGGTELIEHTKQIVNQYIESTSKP

Beta-lactamase [16] = target: T3, Beta-lactamase (Pseudomonas aeruginosa (strain ATCC 15692 / PAO1 / 1C / PRS 101 / LMG12228), UniProt P24735); assay: Compound was tested for inhibition of Beta-lactamase from Pseudomonas aeruginosa GN10362
T3 sequence (P24735 whole entry): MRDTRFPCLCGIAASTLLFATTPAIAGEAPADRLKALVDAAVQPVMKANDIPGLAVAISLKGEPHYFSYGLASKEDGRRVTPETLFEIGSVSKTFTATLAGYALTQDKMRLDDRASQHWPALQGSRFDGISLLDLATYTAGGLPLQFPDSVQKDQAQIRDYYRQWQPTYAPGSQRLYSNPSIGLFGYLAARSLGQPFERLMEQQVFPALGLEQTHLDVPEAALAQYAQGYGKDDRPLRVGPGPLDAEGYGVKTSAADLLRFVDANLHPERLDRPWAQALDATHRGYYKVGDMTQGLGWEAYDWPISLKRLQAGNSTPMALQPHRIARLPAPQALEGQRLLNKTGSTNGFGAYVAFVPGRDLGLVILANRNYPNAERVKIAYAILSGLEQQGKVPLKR

Beta-lactamase [17] = target: T3, Beta-lactamase; assay: Compound was tested for inhibition of Beta-lactamase from Pseudomonas aeruginosa MK-1184
Citrobacter freundii [18] = assay: Compound was tested for inhibition of Citrobacter freundii 1928 in combination with Ceftriaxone (expressed in MIC).; format: functional, organism-based
Citrobacter freundii [19] = assay: as §1; format: functional; summary of the method: as §2
Escherichia coli [20] = assay: as §3; format: functional; summary of the method: as §2
Enterobacter cloacae [21] = assay: Compound was tested for inhibition of Ent. cloacae 908R in combination with Ceftriaxone (expressed in MIC).; format: functional, organism-based; summary of the method: as §6
Escherichia coli [22] = assay: as §4; format: functional; summary of the method: as §2
Escherichia coli [23] = assay: as §5; format: functional; summary of the method: as §2
[24] = target: Penicillin-binding protein 2b (Staphylococcus aureus, UniProt Q9XDB3); assay: Compound was tested for inhibition of Penicillin-binding protein 3 from Staphylococcus aureus (Schoch).
Sequence of Penicillin-binding protein 2b (Q9XDB3 whole entry, the tested form may be a part): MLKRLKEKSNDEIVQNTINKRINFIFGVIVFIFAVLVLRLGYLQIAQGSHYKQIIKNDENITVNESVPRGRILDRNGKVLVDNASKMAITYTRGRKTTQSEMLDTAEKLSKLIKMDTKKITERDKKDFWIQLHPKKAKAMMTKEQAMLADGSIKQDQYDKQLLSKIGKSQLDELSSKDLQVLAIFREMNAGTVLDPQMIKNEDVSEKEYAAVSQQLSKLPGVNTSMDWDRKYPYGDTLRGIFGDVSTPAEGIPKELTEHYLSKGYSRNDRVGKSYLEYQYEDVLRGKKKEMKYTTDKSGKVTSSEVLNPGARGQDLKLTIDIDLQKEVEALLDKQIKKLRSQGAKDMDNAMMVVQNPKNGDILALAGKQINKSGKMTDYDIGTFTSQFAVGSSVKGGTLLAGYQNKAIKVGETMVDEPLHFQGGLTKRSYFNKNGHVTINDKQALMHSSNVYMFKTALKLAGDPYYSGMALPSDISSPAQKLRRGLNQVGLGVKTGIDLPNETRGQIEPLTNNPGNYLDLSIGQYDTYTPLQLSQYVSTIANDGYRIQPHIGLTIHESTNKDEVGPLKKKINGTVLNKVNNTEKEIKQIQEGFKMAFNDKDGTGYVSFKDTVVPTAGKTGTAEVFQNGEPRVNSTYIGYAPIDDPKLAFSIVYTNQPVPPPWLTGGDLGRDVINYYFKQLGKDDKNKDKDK
Summary of the method: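 Competition for penicillin binding measured on S. aureus Schoch membrane fragments with 14C-labelled benzylpenicillin as the probe. The value is the IC50 (µM) for the PBP 3 band.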

[25] = target: PBP3 from Escherichia coli (K-12) (Escherichia coli, UniProt P0AD68); assay: Compound was tested for inhibition of Penicillin-binding protein 3 from Escherichia coli.
Sequence of PBP3 from Escherichia coli (K-12) (P0AD68 whole entry, looked up): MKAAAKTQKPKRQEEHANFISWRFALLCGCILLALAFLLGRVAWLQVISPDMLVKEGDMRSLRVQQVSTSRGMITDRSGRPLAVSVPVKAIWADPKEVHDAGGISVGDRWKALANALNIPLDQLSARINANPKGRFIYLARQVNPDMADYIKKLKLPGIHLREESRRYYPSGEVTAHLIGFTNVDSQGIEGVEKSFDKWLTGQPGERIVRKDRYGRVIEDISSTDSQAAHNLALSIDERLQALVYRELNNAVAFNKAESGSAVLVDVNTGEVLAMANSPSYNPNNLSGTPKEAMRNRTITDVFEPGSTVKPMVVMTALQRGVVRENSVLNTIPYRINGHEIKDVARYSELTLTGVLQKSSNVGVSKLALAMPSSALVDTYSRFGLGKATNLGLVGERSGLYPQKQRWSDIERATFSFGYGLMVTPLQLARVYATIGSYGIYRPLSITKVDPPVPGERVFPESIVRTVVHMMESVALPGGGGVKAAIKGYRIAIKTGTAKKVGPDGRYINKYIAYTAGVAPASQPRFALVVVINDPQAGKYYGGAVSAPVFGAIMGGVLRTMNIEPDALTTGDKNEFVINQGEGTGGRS

Pseudomonas aeruginosa [26] = assay: Compound was tested for inhibition of Pseudomonas aeruginosa 18SH in combination with Ceftriaxone (expressed in MIC).; format: functional, organism-based; summary of the method: as §6
Beta-lactamase [27] = target: Beta-lactamase (Staphylococcus aureus, UniProt P00807); assay: Compound was tested for inhibition of Beta-lactamase from Staphylococcus aureus PCI
Sequence of Beta-lactamase (Staphylococcus aureus, UniProt P00807) (P00807 whole entry): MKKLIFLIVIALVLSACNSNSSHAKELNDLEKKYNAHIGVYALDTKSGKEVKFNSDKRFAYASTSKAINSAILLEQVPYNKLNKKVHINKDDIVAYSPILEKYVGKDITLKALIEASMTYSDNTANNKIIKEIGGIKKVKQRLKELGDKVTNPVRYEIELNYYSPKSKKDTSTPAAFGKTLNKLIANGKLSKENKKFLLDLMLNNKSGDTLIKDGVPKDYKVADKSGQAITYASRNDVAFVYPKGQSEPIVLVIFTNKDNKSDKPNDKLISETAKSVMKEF

Beta-lactamase [28] = target: Beta-lactamase (Escherichia coli K-12, UniProt P00811); assay: Compound was tested for inhibition of Escherichia coli AmpC, class C of Beta-lactamase
Sequence of Beta-lactamase (Escherichia coli K-12, UniProt P00811) (P00811 whole entry): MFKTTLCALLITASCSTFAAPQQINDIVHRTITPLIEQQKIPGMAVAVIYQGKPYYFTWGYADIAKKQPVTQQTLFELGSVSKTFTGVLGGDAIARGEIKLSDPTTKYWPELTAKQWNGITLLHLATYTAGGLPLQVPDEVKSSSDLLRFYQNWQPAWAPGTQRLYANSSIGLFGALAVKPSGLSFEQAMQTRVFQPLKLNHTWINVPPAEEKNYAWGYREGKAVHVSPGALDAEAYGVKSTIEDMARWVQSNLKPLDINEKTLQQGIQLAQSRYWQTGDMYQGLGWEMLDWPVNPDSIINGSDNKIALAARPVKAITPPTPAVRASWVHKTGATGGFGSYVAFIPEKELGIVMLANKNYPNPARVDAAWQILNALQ

Beta-lactamase [29] = target: T2, Beta-lactamase; assay: Compound was tested for inhibition of Bacillus licheniformis 749/C, class A of Beta-lactamase
Beta-lactamase [30] = target: T3, Beta-lactamase; assay: Compound was tested for inhibition of Pseudomonas aeruginosa 18SH, class C of Beta-lactamase
Beta-lactamase [31] = target: Beta-lactamase (Citrobacter freundii, UniProt P05193); assay: Compound was tested for inhibition of Citrobacter freundii 1928, class C of Beta-lactamase
Sequence of Beta-lactamase (Citrobacter freundii, UniProt P05193) (P05193 whole entry): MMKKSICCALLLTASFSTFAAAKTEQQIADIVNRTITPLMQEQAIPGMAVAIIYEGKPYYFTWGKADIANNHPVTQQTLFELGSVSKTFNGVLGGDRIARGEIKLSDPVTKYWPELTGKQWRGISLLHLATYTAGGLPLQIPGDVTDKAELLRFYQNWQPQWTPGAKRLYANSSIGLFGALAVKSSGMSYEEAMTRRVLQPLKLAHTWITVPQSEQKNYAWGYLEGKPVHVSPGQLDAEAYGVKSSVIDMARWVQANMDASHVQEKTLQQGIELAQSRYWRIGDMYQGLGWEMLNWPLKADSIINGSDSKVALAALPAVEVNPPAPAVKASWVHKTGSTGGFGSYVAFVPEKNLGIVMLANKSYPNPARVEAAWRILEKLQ

[32] = Compound was tested for inhibition of Penicillin-binding protein 2x from Streptococcus pneumoniae
Summary of the method: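 S. pneumoniae PBP 2x was assayed as recombinant soluble protein. IC₅₀ values are reported in µM.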

[33] = target: T4, Penicillin-binding protein 1B (Escherichia coli K-12, UniProt P02919); assay: Compound was tested for inhibition of Penicillin-binding protein 1b from Escherichia coli.
T4 sequence (P02919 whole entry): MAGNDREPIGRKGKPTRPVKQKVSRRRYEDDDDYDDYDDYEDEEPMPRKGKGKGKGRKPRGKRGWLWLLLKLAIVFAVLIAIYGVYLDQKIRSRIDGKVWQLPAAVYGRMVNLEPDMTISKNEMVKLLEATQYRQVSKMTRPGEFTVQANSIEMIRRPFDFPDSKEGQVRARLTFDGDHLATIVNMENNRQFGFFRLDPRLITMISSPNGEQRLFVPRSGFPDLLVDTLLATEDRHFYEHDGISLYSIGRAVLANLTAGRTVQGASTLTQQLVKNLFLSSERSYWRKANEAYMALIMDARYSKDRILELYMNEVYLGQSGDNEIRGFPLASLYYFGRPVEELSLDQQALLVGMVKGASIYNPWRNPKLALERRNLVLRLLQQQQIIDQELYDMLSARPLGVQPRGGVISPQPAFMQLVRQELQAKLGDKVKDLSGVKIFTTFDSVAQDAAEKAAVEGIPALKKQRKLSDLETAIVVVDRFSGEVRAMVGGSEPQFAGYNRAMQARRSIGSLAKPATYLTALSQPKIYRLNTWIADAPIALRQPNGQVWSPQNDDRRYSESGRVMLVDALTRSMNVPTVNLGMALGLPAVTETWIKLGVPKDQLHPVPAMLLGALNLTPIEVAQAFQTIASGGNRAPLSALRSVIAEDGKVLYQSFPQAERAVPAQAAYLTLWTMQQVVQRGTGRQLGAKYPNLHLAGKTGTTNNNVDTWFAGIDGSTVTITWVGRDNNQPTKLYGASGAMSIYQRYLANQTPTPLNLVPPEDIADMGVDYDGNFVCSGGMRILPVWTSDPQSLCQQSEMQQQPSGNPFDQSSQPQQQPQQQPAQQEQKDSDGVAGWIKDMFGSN
Summary of the method: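 Penicillin binding was assayed on membrane fragments from E. coli W3110 or S. aureus Schoch, using ¹⁴C-labeled benzylpenicillin as the probe. IC₅₀ values are reported in µM.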

[34] = as §10; parameters: species or system Escherichia coli
[35] = as §7; parameters: species or system Escherichia coli
Escherichia coli [36] = assay: as §8; summary of the method: as §6
Escherichia coli [37] = assay: as §9; summary of the method: as §6

`C[C@]1(Cn2ccnn2)[C@H](C(=O)O)N2C(=O)C[C@H]2S1(=O)=O` [TAZOBACTAM] showed a Ks (Citrobacter freundii [1]) of 110 µM, a Ks (Escherichia coli [2]) of 5 µM and a Ks (Escherichia coli [3]) of 325 µM. It also gave a Ks (Escherichia coli [4]) of 0.74 µM and an IC50 (Beta-lactamase L1) of 4000 µM.

Work on `C[C@]1(C=CCO)[C@H](C(=O)[O-])N2C(=O)C[C@H]2S1(=O)=O.[Na+]` yielded an IC50 (Bacillus licheniformis) of 3.6 µM, an MIC (Citrobacter freundii [5]) of 8 µg/mL and an MIC (Enterobacter cloacae [6]) of 8 µg/mL. It also gave an MIC (Pseudomonas aeruginosa [7]) of 16 µg/mL, an IC50 [8] of 0.6 µM and an MIC [9] of 0.5 µg/mL. The MIC [10] was 2 µg/mL and the IC50 [11] was 6.5 µM.

Molecule `CON(C)C(=O)/C=C\[C@@]1(C)[C@H](C(=O)[O-])N2C(=O)C[C@H]2S1(=O)=O.[Na+]` has an IC50 (Bacillus licheniformis) of 4.4 µM, an MIC (Citrobacter freundii [5]) of 8 µg/mL and an MIC (Enterobacter cloacae [6]) of 16 µg/mL. It also gave an MIC (Pseudomonas aeruginosa [7]) of over 16 µg/mL, an IC50 [8] of 0.18 µM and an MIC [9] of 0.5 µg/mL. It also gave an MIC [10] of 2 µg/mL and an IC50 [11] of 12 µM.

`C[C@]1(/C=C/c2nnco2)[C@H](C(=O)[O-])N2C(=O)C[C@H]2S1(=O)=O.[Na+]` showed an IC50 (Bacillus licheniformis) of 1.7 µM, an MIC (Citrobacter freundii [5]) of 4 µg/mL and an MIC (Enterobacter cloacae [6]) of 8 µg/mL. The MIC (Pseudomonas aeruginosa [7]) was 16 µg/mL, the IC50 [8] was 0.22 µM and the MIC [9] was 0.5 µg/mL. For the same molecule, the MIC [10] was 2 µg/mL and the IC50 [11] was 12 µM.

Work on `C[C@]1(C=CC#N)[C@H](C(=O)O)N2C(=O)C[C@H]2S1(=O)=O` [Ro-481220] yielded an IC50 (Bacillus licheniformis) of 0.32 µM, an IC50 (Beta-lactamase OXA-1) of 0.1 µM and an IC50 (Beta-lactamase pse-1) of 0.09 µM. It also gave an IC50 (Beta-lactamase TEM [12]) of 1.07 µM, an IC50 (Beta-lactamase TEM [13]) of 0.98 µM and an IC50 (Beta-lactamase SHV-1) of 0.54 µM. It also gave an IC50 (Beta-lactamase [14]) of 0.32 µM, an IC50 [15] of 200 µM and an IC50 (Beta-lactamase [16]) of 0.86 µM. It also gave an IC50 (Beta-lactamase [17]) of 1.97 µM, an MIC (Citrobacter freundii [18]) of 1 µg/mL and a Ks (Citrobacter freundii [19]) of 125 µM. For the same molecule, the Ks (Escherichia coli [20]) was 2.3 µM, the MIC (Enterobacter cloacae [21]) was 1 µg/mL and the Ks (Escherichia coli [22]) was 377 µM. The Ks (Escherichia coli [23]) was 0.56 µM, the IC50 [24] was 170 µM and the IC50 [25] was over 340 µM. For the same molecule, the MIC (Pseudomonas aeruginosa [26]) was 4 µg/mL, the IC50 (Beta-lactamase L1) was 24 µM and the IC50 (Beta-lactamase [27]) was 0.25 µM.

In the case of `C[C@]1(/C=C/c2cncs2)[C@H](C(=O)O)N2C(=O)C[C@H]2S1(=O)=O`, the IC50 (Beta-lactamase [28]) is reported as 45 µM, the IC50 (Beta-lactamase [29]) is reported as 5.4 µM and the IC50 (Beta-lactamase [30]) is reported as 0.54 µM. It also gave an IC50 (Beta-lactamase [31]) of 1.3 µM, an MIC (Citrobacter freundii [5]) of 8 µg/mL and an MIC (Enterobacter cloacae [6]) of over 16 µg/mL. For the same molecule, the IC50 [32] was 50 µM, the IC50 [33] was over 10000 µM and the MIC (Pseudomonas aeruginosa [7]) was 16 µg/mL. It also gave an IC50 [34] of 8.5 µM, an IC50 [35] of 0.16 µM and an MIC (Escherichia coli [36]) of 1 µg/mL. It also gave an MIC (Escherichia coli [37]) of 4 µg/mL.

Work on `C[C@]1(/C=C\C#N)[C@H](C(=O)O)N2C(=O)C[C@H]2S1(=O)=O` yielded an IC50 (Bacillus licheniformis) of 0.32 µM, an MIC (Citrobacter freundii [18]) of 2 µg/mL and an MIC (Enterobacter cloacae [21]) of 4 µg/mL. It also gave an MIC (Pseudomonas aeruginosa [26]) of 16 µg/mL.

For `C[C@]1(/C=C\C(N)=O)[C@H](C(=O)O)N2C(=O)C[C@H]2S1(=O)=O`, the IC50 (Bacillus licheniformis) was 3.4 µM, the MIC (Citrobacter freundii [5]) was 2 µg/mL and the MIC (Enterobacter cloacae [6]) was 4 µg/mL. It also gave an MIC (Pseudomonas aeruginosa [7]) of 4 µg/mL, an IC50 [8] of 0.13 µM and an MIC [9] of 0.25 µg/mL. For the same molecule, the MIC [10] was 2 µg/mL and the IC50 [11] was 1.2 µM.
